Rtt109 Vps75 = blocks Candida albicans Rtt109/Vps75 acetyltransferase activity. Q5AAJ8. purified Rtt109/Vps75, ThioGlo CoA-SH fluorescence, 4 h. inhibition, % at 34.9 µM. hit rate 0.16% among 330,000. AID 540336;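 active = inhibition of at least 50% in every replicate; inconclusive = best replicate reaches 50% inhibition but some replicates fall short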
SR-BI uptake up = SR-BI HDL lipid transfer activation | CHO ldlA[mSR-BI] cells, DiI-HDL uptake fluorescence, 3 h; 100 = double the neutral-control signal | AID 504775 | activation, % at 12.5 µM | hit rate 0.096% among 320,000;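 active = mean replicate activation of at least 60% and every replicate at or above 60%; inconclusive = mean or all-replicate condition met, but not both; inactive = mean below 60% and not all replicates reaching 60%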;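 also: 0% = median plate neutral-control signal and 100% = twice that signal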
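Material – SR-BI-overexpressing, LDLR-lacking CHO cells · Medium – BSA-supplemented, HEPES-buffered Ham's F12, pH 7.4 · Doses – single concentration · Times – compound with DiI-HDL co-incubation, 3 h at 37 °C · Measured by – bottom-read fluorescence, 550/595 nm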
PglD DTNB = PglD (C. jejuni) enzyme inhibition | purified PglD enzyme, DTNB colorimetric CoA detection | inhibition, % at 12.5 µM | hit rate 0.098% among 360,000 | AID 602405; in the data active = inhibition above about 16%, passing the limit was not always enough; inconclusive = no clear call, values can overlap the other calls
Glyco luc inh = blocks N-linked glycosylation in D54 reporter cells | D54 ERlucT glycosylation luciferase reporter, 24 h; percent of 100 nM tunicamycin response | reporter increase, % at 12.5 µM | hit rate 0.23% among 360,000 | AID 588692;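 active = mean luciferase reporter signal, scaled so untreated is 0 and the glycosylation-blocking control 100, at or above a set limit in every replicate; inconclusive = mean reaches the limit but not every replicate does; inactive = mean below the limit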;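 also: luciferase carries N-glycosylation sites so blocking glycosylation raises the light; 0% = median of neutral control wells and 100% = median of 100 nM tunicamycin wells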
Env fusion inh = blocks HIV Env-driven cell-cell fusion; inhibition, % at 12.3 µM; HeLa-JRFL Env/CEM21 cell fusion, luciferase; hit rate 1.1% among 360,000; AID 651610;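 active = mean replicate inhibition score of at least 50 and every replicate individually at or above 50; inconclusive = only one of the two criteria met; inactive = mean below 50 and not all replicates reaching 50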;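 also: 0% = plate neutral controls and 100% = maraviroc near 300 nM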
SR-BI HDL uptake = mouse SR-BI HDL lipid transfer inhibition | inhibition, % at 12.5 µM | Q61009 | ldlA[mSR-BI] CHO cells, DiI-HDL uptake fluorescence, 3 h | hit rate 0.96% among 320,000;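 active = mean replicate inhibition of at least 70% and a set share of replicates each scoring 70 or more; inconclusive = meets just one of the two criteria; inactive = fails both criteria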;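 also: 0% = median of neutral control wells and 100% = median of positive control wells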
Target sequence (Q61009 whole entry, looked up): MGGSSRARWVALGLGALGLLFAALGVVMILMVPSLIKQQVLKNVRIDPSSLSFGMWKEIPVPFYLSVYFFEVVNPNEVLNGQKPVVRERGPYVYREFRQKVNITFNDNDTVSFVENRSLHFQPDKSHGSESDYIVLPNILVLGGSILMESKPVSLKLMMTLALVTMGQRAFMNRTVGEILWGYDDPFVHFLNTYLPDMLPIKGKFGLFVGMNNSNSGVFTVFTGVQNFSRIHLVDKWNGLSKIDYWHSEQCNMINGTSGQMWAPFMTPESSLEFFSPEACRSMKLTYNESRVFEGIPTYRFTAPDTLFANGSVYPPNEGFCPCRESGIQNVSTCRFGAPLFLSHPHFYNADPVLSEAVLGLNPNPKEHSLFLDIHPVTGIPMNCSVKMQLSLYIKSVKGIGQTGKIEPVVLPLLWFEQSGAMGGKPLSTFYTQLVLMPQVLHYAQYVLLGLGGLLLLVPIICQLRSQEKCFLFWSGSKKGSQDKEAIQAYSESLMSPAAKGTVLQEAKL
Active calls of the source: *; u = inconclusive; x = no result given; [ ] = remark or other dose. Compounds with a hit are over-represented: about 1.9% of the library has one in this group of screens.

SMILES	Rtt109 Vps75	SR-BI uptake up	PglD DTNB	Glyco luc inh	Env fusion inh	SR-BI HDL uptake
O=C(CC1CC1)Nc1ccc2c(c1)[C@@H]1C[C@H](CC(=O)NC3CCCCC3)O[C@H](CO)[C@@H]1O2	x	x	-2.1	x	3.6[16.7 µM]	x
C=C1CCN([C@@H](Cc2ccccc2)C(=O)NCCC(C)C)S(=O)(=O)c2ccccc21	11.0	14.8	-5.0	-4.5	83.7*	-14.8
COC(=O)COc1c(/C=C\c2nc(O)c([N+](=O)[O-])c(=O)[nH]2)cccc1OC	-2.9	-74.9	5.1	1.7	-10.0	74.9*
COc1cccc(C(=O)COc2ccc3c(C)cc(=O)oc3c2)c1	-4.2	-11.7	4.4	37.5*	5.0	11.7
CCN(C[C@H]1N[C@@](Cc2ccccc2)(C(=O)OC)[C@H]2C(=O)N(Cc3ccccc3)C(=O)[C@@H]12)C(=O)Nc1ccc(C)cc1	-9.3	-26.1	-4.9	2.7	-45.5	26.1
CO[C@H]1CN(C)C(=O)c2ccc(NC(=O)Nc3cc(F)ccc3F)cc2OC[C@@H](C)N(C(=O)c2cnccn2)C[C@H]1C	x	x	3.8	x	-2.3[16.7 µM]	x
COc1ccc(C=NNC(=O)c2ccccc2NS(=O)(=O)c2cccs2)cc1O	1.0	-0.8	1.1	-1.3	7.3	0.8
CC1(Cc2ccccc2OC(F)(F)F)C(=O)Nc2ccc(-c3ccsc3)cc21 (stereo not given)	x	x	1.1	-5.1	71.1*	x
CC(C)C[C@H](NC(=O)C1(c2ccccc2)CCN(C(=O)[C@H]2CSCN2C(=O)OC(C)(C)C)CC1)C(=O)O	-0.6	15.6	-6.8	2.5	-40.1	-15.6
Cc1cc(C)c2c(C)c(C(=O)NCc3ccncc3)oc2c1	-2.1	-20.9	-2.4	-1.9	3.0	20.9
Nc1ccc(C(=O)Nc2ccccc2C(=O)O)cc1	24.9	84.8*	x	1.1	-42.3	-84.8
CC(=O)Nc1nc(-c2ccccc2)c(-c2ccccc2)o1	58.8*	5.7	x	3.5	3.5	-5.7
COc1cc(OC)c(OC)cc1CCC(C)NCCC(c1ccccc1)c1ccccc1 (stereo not given)	u	-9.7	5.7	3.7	80.5*	9.7
S=c1[nH]nc(-c2cc(-c3ccccc3)n[nH]2)n1/N=C/C(Br)=C/c1ccccc1	x	x	0.7	32.2*	-44.2	x
CCSc1nc(-c2ccccc2)nc(C(Cl)Cl)n1	-0.1	15.4	-3.2	-13.4	80.6*	-15.4
COC(=O)c1cccc(CC2(C)C(=O)Nc3cc(-c4ccccc4Cl)ccc32)c1 (stereo not given)	x	x	-2.5	-1.8	90.0*	x
COc1ccc2c3c([nH]c2c1)[C@H](CO)N(C(=O)Nc1ccc(F)cc1)CC31CCN(S(=O)(=O)c2cccc(C)c2)CC1	x	x	x	x	38.3[16.7 µM]	x
C[C@@H](NC(=O)C[C@@H]1C=C[C@H](NC(=O)Nc2ccc3c(c2)OCO3)[C@H](CO)O1)c1ccccc1	x	x	5.6	x	-20.9[16.7 µM]	x
CC[C@@]1(C(=O)OC)N[C@H](CN(C)C(=O)Nc2ccc(F)cc2)[C@@H]2C(=O)N(Cc3ccccc3)C(=O)[C@@H]21	-0.4	1.3	-3.7	1.3	94.1*	-1.3
CCCCCc1ccc(OCCCC[n+]2ccc(C)cc2)c(CCCCC)c1	u	18.1	x	2.6	55.2*	-18.1
CCCC(=O)Nc1ccc(Cl)c(NC(=O)c2cccnc2)c1	5.3	-14.9	0.1	-3.2	-0.1	14.9
COc1ccc(CN(C)C(=O)c2ccc(OCC(=O)Nc3cccc(C(F)(F)F)c3)c(OC)c2)c(OC)c1	-2.9	-67.1	-6.1	-2.8	75.7*	67.1
C=CCn1c(SCC(=O)Nc2sccc2C(N)=O)nc2sc(C)c(C)c2c1=O	14.6	-1.7	2.5	-0.2	57.8*	1.7
CN(C)/C=C(/C#N)C(=O)c1cccc(Oc2ccc(C(C)(C)C)cc2)c1	-4.2	-71.3	-1.0	-0.6	-10.6	71.3*
COc1ccc(-c2ccc([C@@H]3[C@H](C#N)N(C(=O)NC4CCCCC4)[C@H]3CO)cc2)cc1	x	x	0.7	x	x	x
SMILES	Rtt109 Vps75	SR-BI uptake up	PglD DTNB	Glyco luc inh	Env fusion inh	SR-BI HDL uptake
COc1cc(NC2c3ccccc3C(=O)N2Cc2ccccc2)cc(OC)c1OC (stereo not given)	-1.1	-0.4	-5.2	3.5	72.5*	0.4
COc1ccc(S(=O)(=O)N(C)C[C@@H]2OCCCC[C@H](C)Oc3ccc(NC(=O)CCCN(C)C)cc3C(=O)N([C@@H](C)CO)C[C@H]2C)cc1	x	x	-5.8	x	3.8[16.7 µM]	x
C[C@H](CO)N1C[C@H](C)[C@@H](CN(C)C(=O)C2CC2)Oc2ncc(/C=C/c3ccccc3)cc2C1=O	x	x	x	x	-11.5[16.7 µM]	x
COc1ccccc1C#Cc1ccc2c(c1)O[C@H](CN(C)Cc1ccccc1)[C@H](C)CN([C@@H](C)CO)S2(=O)=O	x	x	-3.0	x	31.4[16.7 µM]	x
COc1ccc2sc(-c3ccccc3OC)c(-c3ccc(OC)nc3)c2c1	-2.4	-33.2	1.6	-1.0	-21.6	33.2
CCCC#Cc1ccc2c(c1)O[C@H](CN(C)C(=O)COC)[C@@H](C)CN([C@H](C)CO)S2(=O)=O	x	x	-1.8	x	1.7[16.7 µM]	x
COC(=O)/C(=C(O)\C=C\c1ccccc1[N+](=O)[O-])c1nc2ccccc2[nH]1	-7.5	-88.8	-2.6	3.0	1.9	88.8*
Cc1cccc(-n2c(N)cc(=O)[nH]c2=S)c1C	14.2	8.4	3.3	1.0	x	-8.4
CCCc1ccc(-c2cc(NC(=O)Cc3c[nH]c4ccccc34)ccc2Nc2cccnc2)cc1	x	x	x	x	20.0	x
CO[C@@H]1CN(C)C(=O)c2ccc(NC(=O)C3CCOCC3)cc2OC[C@@H](C)N(C(=O)c2ccccc2)C[C@@H]1C	x	x	2.2	x	2.2[16.7 µM]	x
CC(=O)N(C)C[C@H]1Oc2cc(-c3ccccc3C)ccc2S(=O)(=O)N([C@@H](C)CO)C[C@H]1C	x	x	-0.3	x	21.7[16.7 µM]	x
O=C(N/N=C/c1cc(Br)ccc1O)c1cccc(N2CCCC2=O)c1	-1.1	-105.9	x	-11.3	10.2	105.8*
CC(C)NC(=O)N(C)C[C@H]1Oc2ccc(NC(=O)c3ccncc3)cc2C(=O)N([C@@H](C)CO)C[C@H]1C	x	x	-4.9	x	-5.0[16.7 µM]	x
C[C@@H]1CN([C@@H](C)CO)C(=O)Cc2cc(NC(=O)Cc3ccccc3)ccc2O[C@H]1CN(C)C(=O)Nc1ccc(F)cc1	x	x	3.0	x	x	x
NC(Cc1ccc(C(F)(F)F)cc1)c1csc(NC(=O)Nc2ccccc2Cl)n1 (stereo not given)	x	x	-5.7	-1.2	58.2*	x
COc1cccc(N=Nc2ccc3ccccc3c2O)c1	0.9	-71.8	4.3	-17.7	-323.5	71.8*
O=C1CCCN1c1ccc(S(=O)(=O)NCCOc2ccccc2)cc1	5.8	-52.4	0.9	-0.2	30.5	52.4
Cc1cccc(OCCCC(=O)Nc2ccc(Cl)c(S(=O)(=O)N3CCOCC3)c2)c1	0.5	-1.3	-1.7	-1.3	61.9*	1.3
CCOC(=O)c1cnc2c(C)cc(C)cc2c1NCCCN1CCOCC1	3.6	8.8	-0.8	29.2*	1.1	-8.8
CO[C@H](CN(C)C(=O)Nc1ccc(F)cc1)[C@@H](C)CN(Cc1ccccc1Cl)[C@H](C)CO	x	x	1.1	x	x	x
CC(C)CC#Cc1ccc2c(c1)O[C@@H](CN(C)C(=O)NC1CCCC1)[C@H](C)CN([C@H](C)CO)S2(=O)=O	x	x	3.3	x	21.4[16.7 µM]	x

Source: PubChem BioAssay
